Bioassay records from PubChem BioAssay.
Only some compounds are listed: those with a hit (about 1.7% of all), similar ones and a draw of the others.
Statin myotox sup: suppression of simvastatin myotoxicity; C2C12 myotubes + simvastatin, ATP luminescence, 48 h; scaled: DMSO 0, geranylgeraniol control 100; rescue of ATP level, % at 7.49 µM; 0.78% of 330,000 active;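 active means mean ATP rescue above about 67%, or every replicate alone reaching that limit, limit read from the data, passing the limit was not always enough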;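 further: myotubes were challenged with 10 µM simvastatin during compound exposure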
SR-BI DiI inh: mouse SR-BI HDL lipid transfer inhibition; Q61009; ldlA[mSR-BI] CHO cells, DiI-HDL uptake fluorescence, 3 h; inhibition, % at 12.5 µM; 0.96% of 320,000 active;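 active means mean replicate inhibition of at least 70% and a set share of replicates each scoring 70 or more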
Target sequence (Q61009 whole entry, looked up): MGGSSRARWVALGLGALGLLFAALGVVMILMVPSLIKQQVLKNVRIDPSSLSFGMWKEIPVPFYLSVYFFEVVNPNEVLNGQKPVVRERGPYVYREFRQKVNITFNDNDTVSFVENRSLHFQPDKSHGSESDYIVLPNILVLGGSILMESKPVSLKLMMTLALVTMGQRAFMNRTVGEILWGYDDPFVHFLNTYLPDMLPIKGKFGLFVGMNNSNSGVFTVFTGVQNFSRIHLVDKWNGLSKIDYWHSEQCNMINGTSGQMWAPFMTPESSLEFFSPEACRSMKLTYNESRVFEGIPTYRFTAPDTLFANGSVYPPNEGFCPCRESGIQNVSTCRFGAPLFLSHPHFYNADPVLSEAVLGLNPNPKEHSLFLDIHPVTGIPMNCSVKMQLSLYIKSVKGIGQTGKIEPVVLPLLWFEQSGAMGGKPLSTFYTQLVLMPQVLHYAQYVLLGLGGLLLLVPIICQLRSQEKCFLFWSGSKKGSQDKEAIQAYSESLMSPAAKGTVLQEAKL
Vif inh: inhibitors of HIV Vif | 0.35% of 340,000 active | inhibition, % at 7.49 µM | HEK293T cells, Vif self-association by quenched fluorescence, imaging, 24 h | AID 602346; in the data active means inhibition above about 50%, passing the limit was not always enough
SR-BI DiI-HDL act: activators of SR-BI mediated HDL lipid uptake. CHO ldlA[mSR-BI] cells, DiI-HDL uptake fluorescence, 3 h; 100 = double the neutral-control signal. activation, % at 12.5 µM. 0.096% of 320,000 active;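 active means mean replicate activation of at least 60% and every replicate at or above 60%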
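System: LDL receptor-deficient CHO ldlA cells overexpressing murine SR-BI | Timing: 3 h uptake period with compound, 37 °C | Medium: HEPES-buffered (25 mM, pH 7.4) F12 plus 0.5% BSA | Dosing: Single-point compound dose | Signal: Bottom-read fluorescence, 550/595 nm | Read-out: Retained DiI signal reflecting DiI-HDL uptake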
Numbers stand for hits; – = inactive; · = not tested or not shown.

SMILES | Statin myotox sup | SR-BI DiI inh | Vif inh | SR-BI DiI-HDL act
CC(C)CC#Cc1cnc2c(c1)C(=O)N([C@@H](C)CO)C[C@@H](C)[C@H](CN(C)C(=O)CCN1CCCCC1)O2 | – | · | · | ·
CCCN1C(=O)/C(=C/c2ccc(N3CCCC3)c(C)c2)NC1=S | – | 87 | 147 | –
O=C(C[C@H]1C=C[C@H](NC(=O)Nc2ccccc2)[C@@H](CO)O1)NCc1ccccn1 | – | · | · | ·
COc1ccc(S(=O)(=O)N(Cc2cccs2)C2CCCC2)cc1 | 106.0 | – | – | –
COc1cc2ccccc2cc1C(=O)Nc1ccc(Cl)cn1 | – | – | 83.6 | –
N#C/C(=C(/O)c1ccc(C(=O)c2ccccc2)cc1)c1nc2ccccc2[nH]1 | · | – | – | 243
CN1CCN(C(=O)C[C@@H]2CC[C@H]3[C@@H](COC[C@@H](O)CN3C(=O)Cc3ccccc3)O2)CC1 | – | · | · | ·
COCc1nc2ccccc2n1Cc1ccc(Br)cc1 | 79 | – | – | –
COc1cccc(-c2ccc3c(c2)O[C@@H](CN(C)C)[C@@H](C)CN([C@H](C)CO)S3(=O)=O)c1 | – | · | · | ·
Cc1cc(Cl)n2c(nc3ccccc32)c1C#N | · | – | – | –
O=C(NNC(=O)c1cc2ccccc2o1)c1ccc(Cl)cc1 | – | – | – | 510.5
C[C@H](CO)N1C[C@H](C)[C@@H](CN(C)C)Oc2ncc(C3=CCCC3)cc2C1=O | – | · | · | ·
COc1ccc(NC(=O)/C=C/c2ccccc2[N+](=O)[O-])c(OC)c1 | · | – | – | –
COc1ccc(N2C(=O)/C(=C/c3ccc([N+](=O)[O-])cc3)C=C2c2ccccc2)cc1 | – | 96 | – | –
CCCNC(=O)c1c(N)n(-c2cccc(OC)c2)c2nc3ccccc3nc12 | 106 | – | – | –
O=C(C[C@H]1C=C[C@@H](NC(=O)c2ccc(F)cc2)[C@H](CO)O1)NCCc1ccncc1 | – | · | · | ·
O=C(Cc1ccccn1)NCC[C@@H]1CC[C@@H](NC(=O)CN2CCOCC2)[C@@H](CO)O1 | – | · | · | ·
CC(=O)c1c(C)[nH]c(C(=O)N2c3ccccc3CC2C)c1C (configuration not stated) | – | 72 | · | –
C[C@H]1CN([C@@H](C)CO)C(=O)Cc2cc(NC(=O)C3CC3)ccc2O[C@@H]1CN(C)Cc1ccc(Cl)c(Cl)c1 | – | · | · | ·
O=C(NNC(=O)c1cc(Cl)ccc1O)c1ccc(NS(=O)(=O)c2cccs2)cc1 | – | 119 | – | –
O=C(c1noc2c1CCCC2)N1CCCC(N2CCN(c3ccccc3F)CC2)C1 (configuration not stated) | – | 73 | – | –
O=C(CN(c1cccc(Br)c1)S(=O)(=O)c1ccccc1)N/N=C/c1cc([N+](=O)[O-])ccc1O | · | 124.1 | – | –
CC1N(C)c2cc(NC(=O)c3ccco3)c(P(=O)(Nc3ccc([N+](=O)[O-])cc3)N3CCOCC3)cc2C1(C)C (configuration not stated) | · | – | – | –
C[C@@H]1CN([C@H](C)CO)C(=O)Cc2cc(NC(=O)Cn3cnnn3)ccc2O[C@H]1CN(C)S(=O)(=O)c1cn(C)cn1 | – | · | · | ·
COc1ccccc1-n1cnc2c(c1=O)c1nc3ccccc3nc1n2-c1ccc(C)cc1 | · | – | – | –
SMILES | Statin myotox sup | SR-BI DiI inh | Vif inh | SR-BI DiI-HDL act
COc1cc(CNc2ncnc3c2ncn3[C@H]2CN(CCN3CCOCC3)C[C@@H](CO)O2)cc(OC)c1OC | – | · | 70 | ·
CCc1ccc(/C=C2/C(=O)N(c3ccccc3)C(=S)N2CC(=O)OC)s1 | · | – | – | –
Cn1nnnc1SCCNC(=O)C1CCC(=O)N(Cc2ccccc2F)C1 (configuration not stated) | – | – | – | 71.9
Cc1ccc2c(c1)NC(C(C)(C)C)CO2 (configuration not stated) | 115 | – | – | –
C[C@@H]1CN([C@H](C)CO)C(=O)CCCn2cc(nn2)CO[C@@H]1CN(C)C(=O)C1CCCCC1 | – | · | · | ·
COc1ccccc1CC(=O)Nc1ccon1 | – | – | 56 | –
Cc1ccc(S(=O)(=O)Nc2ccc3c(c2)C(=O)N([C@H](C)CO)C[C@H](C)[C@@H](CN(C)C(=O)NC(C)C)O3)cc1 | – | · | · | ·
Cc1cc(C(=O)Nc2cccc3c2O[C@@H](CN(C)Cc2ccncc2)[C@H](C)CN([C@@H](C)CO)C3=O)n(C)n1 | – | · | · | ·
C=CCCC(=O)Nc1nc(C)c(-c2csc(Nc3ccc(Cl)cc3Cl)n2)s1 | – | – | – | –
C[C@H]1CN([C@@H](C)CO)C(=O)CCCn2cc(nn2)CO[C@H]1CN(C)C(=O)Nc1ccccc1C(F)(F)F | – | · | · | ·
COc1cc(C(=O)Nc2nc3ccc(C)cc3s2)ccc1OCc1c(C)noc1C | – | – | – | –
N#C/C(=C(/O)CCl)c1nc2ccccc2[nH]1 | · | – | – | –
COc1cc(-c2nc(-c3cccc(C)c3)no2)cc(OC)c1OC | – | 84 | – | –
Cc1cccc(N2C(=O)N3[C@H](c4ccc(Br)cc4)[C@@H]4C(=O)N(C(C)(C)C)C(=O)[C@@H]4[C@]3(C)C2=O)c1 | – | – | – | 60
CCOc1ccc(/C=N/NC(=O)c2ccc(Cn3cc([N+](=O)[O-])cn3)o2)cc1 | – | – | – | –
COC(=O)C[C@@H]1CC[C@@H]2[C@H](COc3ccc(NC(=O)c4ccc(OC)cc4)cc3C(=O)N2C)O1 | – | · | · | ·
C[C@@H]1CN([C@@H](C)CO)C(=O)c2cc(-c3ccncc3)cnc2O[C@H]1CN(C)C(=O)C1CC1 | – | · | · | ·
O=C(Nc1ccc(F)cc1)NC1CCN(Cc2nnnn2Cc2ccco2)CC1 | 95 | – | – | –
COC(=O)C[C@@H]1C[C@@H]2c3cc(NC(=O)Cc4ccncc4)ccc3O[C@@H]2[C@H](CO)O1 | – | · | · | ·
COc1cc(/C=N/NC(=O)c2ccc(CN3C(=O)c4cccc5cccc3c45)cc2)cc(OC)c1O | 87 | – | – | –
Cc1ccc(OCCn2cc(/C=C(\C#N)C(=O)NCC3CCCO3)c3ccccc32)cc1C (configuration not stated) | · | 76 | – | –
CC(C)CNS(=O)(=O)c1cc(C(=O)O)c(Cl)cc1Cl | · | · | – | ·
C[C@H](CO)N1C[C@H](C)[C@@H](CN(C)Cc2ccc(Cl)c(Cl)c2)Oc2ccc(NS(=O)(=O)c3ccc(F)cc3)cc2CC1=O | 112 | · | · | ·
CCN1CCSc2ccc(C(=O)Nc3ccc(NC(C)=O)cc3)cc21 | – | 80.0 | – | –
COCC(=O)N(C)C[C@H]1Oc2cc(C#CCN(C)C)ccc2S(=O)(=O)N([C@@H](C)CO)C[C@@H]1C | – | · | · | ·
